Assay results published in ChEMBL document CHEMBL2331438, “An efficient domino reaction in ionic liquid: synthesis and biological evaluation of some pyrano- and thiopyrano-fused heterocycles” (2013).
Converted amounts (≈) assume the structure as drawn.

Assays:
Candida albicans = test: Antifungal activity against Candida albicans MTCC 227 after 48 hrs by broth microdilution method; type: functional
Aspergillus fumigatus = test: Antifungal activity against Aspergillus fumigatus MTCC 3008 after 48 hrs by broth microdilution method; type: functional
Streptococcus pneumoniae = test: Antibacterial activity against Streptococcus pneumoniae MTCC 1936 after 24 hrs by broth microdilution method; type: functional; conditions: MTCC 1936, 24 h
Salmonella typhi = test: Antibacterial activity against Salmonella typhi MTCC 98 after 24 hrs by broth microdilution method; type: functional, Salmonella enterica subsp. enterica serovar Typhi; conditions: Salmonella enterica, MTCC 98, 24 h
Escherichia coli = test: Antibacterial activity against Escherichia coli MTCC 443 after 24 hrs by broth microdilution method; type: functional; conditions: MTCC 443, 24 h
Vibrio cholerae = test: Antibacterial activity against Vibrio cholerae MTCC 3906 after 24 hrs by broth microdilution method; type: functional; conditions: MTCC 3906, 24 h
[1] = test system: Mycobacterium tuberculosis; test: Antimycobacterial activity against Mycobacterium tuberculosis H37Rv at 250 ug/ml; type: functional
Method in brief: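 M. tuberculosis H37Rv tested on L.J. (Löwenstein–Jensen) medium.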

Clostridium tetani = test: Antibacterial activity against Clostridium tetani MTCC 449 after 24 hrs by broth microdilution method; type: functional; conditions: MTCC 449, 24 h
Bacillus subtilis = test: Antibacterial activity against Bacillus subtilis MTCC 441 after 24 hrs by broth microdilution method; type: functional; conditions: MTCC 441, 24 h
[2] = Antioxidant activity assessed as ascorbic acid equivalent ferric ion reducing activity per 100 gram at 200 ug/ml by FRAP assay; type: functional

Row | Compound | MIC (Candida albicans; MTCC 227, 48 h) | MIC (Aspergillus fumigatus; MTCC 3008, 48 h) | MIC (Streptococcus pneumoniae) | MIC (Salmonella typhi) | MIC (Escherichia coli) | MIC (Vibrio cholerae) | inhibition at 250 µg/mL [1] | MIC (Clostridium tetani) | MIC (Bacillus subtilis) | Activity [2] | MIC (Candida albicans) | MIC (Aspergillus fumigatus)
1 | COC1=CC(=O)C[C@@H](C)[C@]12Oc1c(Cl)c(OC)cc(OC)c1C2=O [GRISEOFULVIN] | 500 µg/mL (≈ 1420 µM) | 100 µg/mL (≈ 283 µM) |  |  |  |  |  |  |  |  |  | 
2 | O=C(O)c1cn(C2CC2)c2cc(N3CCNCC3)c(F)cc2c1=O [CIPROFLOXACIN] |  |  | 50 µg/mL (≈ 151 µM) | 25 µg/mL (≈ 75.4 µM) | 25 µg/mL (≈ 75.4 µM) | 25 µg/mL (≈ 75.4 µM) |  |  |  |  |  | 
3 | c1ccc(-c2nn(-c3ccccc3)c3c2[C@@H]2c4cc5ccccc5nc4SC[C@@H]2CO3)cc1 | 500 µg/mL (≈ 1120 µM) | 250 µg/mL (≈ 559 µM) | 250 µg/mL (≈ 559 µM) | 250 µg/mL (≈ 559 µM) | 100 µg/mL (≈ 223 µM) | 250 µg/mL (≈ 559 µM) | 40% | 250 µg/mL (≈ 559 µM) | 200 µg/mL (≈ 447 µM) | 105 mmol |  | 
4 | Cc1cccc2cc3c(nc12)SC[C@@H]1COc2c(c(-c4ccccc4)nn2-c2ccccc2)[C@H]31 | > 1000 µg/mL | > 1000 µg/mL | 200 µg/mL (≈ 433 µM) | 125 µg/mL (≈ 271 µM) | 100 µg/mL (≈ 217 µM) | 200 µg/mL (≈ 433 µM) | 9% | 125 µg/mL (≈ 271 µM) | 200 µg/mL (≈ 433 µM) | 101 mmol |  | 
5 | Cc1nn(-c2cc(Cl)ccc2Cl)c2c1[C@@H]1c3cc4cccc(C)c4nc3SC[C@@H]1CO2 | 1000 µg/mL (≈ 2130 µM) | 1000 µg/mL (≈ 2130 µM) | 250 µg/mL (≈ 534 µM) | 200 µg/mL (≈ 427 µM) | 62.5 µg/mL (≈ 133 µM) | 100 µg/mL (≈ 213 µM) | 49% | 100 µg/mL (≈ 213 µM) | 100 µg/mL (≈ 213 µM) | 129 mmol |  | 
6 | Cc1cc(=O)oc2c3c(ccc12)OC[C@@H]1COc2c(c(-c4ccccc4)nn2-c2ccccc2)[C@H]31 | 500 µg/mL (≈ 1080 µM) | 500 µg/mL (≈ 1080 µM) | 100 µg/mL (≈ 216 µM) | 125 µg/mL (≈ 270 µM) | 62.5 µg/mL (≈ 135 µM) | 100 µg/mL (≈ 216 µM) | 68% | 100 µg/mL (≈ 216 µM) | 125 µg/mL (≈ 270 µM) | 163 mmol |  | 
7 | NYSTATIN |  |  |  |  |  |  |  |  |  |  | 100 µg/mL | 100 µg/mL
8 | Cc1nn(-c2ccc([N+](=O)[O-])cc2)c2c1[C@@H]1c3c(ccc4c(C)cc(=O)oc34)OC[C@@H]1C(C)(C)O2 | 250 µg/mL (≈ 528 µM) | 500 µg/mL (≈ 1060 µM) | 200 µg/mL (≈ 422 µM) | 125 µg/mL (≈ 264 µM) | 200 µg/mL (≈ 422 µM) | 200 µg/mL (≈ 422 µM) | 88% | 200 µg/mL (≈ 422 µM) | 200 µg/mL (≈ 422 µM) | 138 mmol |  | 
9 | Cc1nn(-c2cc(Cl)ccc2Cl)c2c1[C@@H]1c3cc4ccccc4nc3SC[C@@H]1CO2 | 500 µg/mL (≈ 1100 µM) | > 1000 µg/mL | 200 µg/mL (≈ 440 µM) |  | 250 µg/mL (≈ 550 µM) |  |  |  | 100 µg/mL (≈ 220 µM) | 158 mmol |  | 
10 | Cc1nn(-c2ccc(Cl)c(Cl)c2)c2c1[C@@H]1c3c(ccc4c(C)cc(=O)oc34)OC[C@@H]1CO2 | 500 µg/mL (≈ 1070 µM) | 500 µg/mL (≈ 1070 µM) | 250 µg/mL (≈ 533 µM) | 250 µg/mL (≈ 533 µM) | 250 µg/mL (≈ 533 µM) | 125 µg/mL (≈ 266 µM) | 20% | 100 µg/mL (≈ 213 µM) | 250 µg/mL (≈ 533 µM) | 120 mmol |  | 
11 | Cc1cc(=O)oc2c3c(ccc12)OC[C@H]1[C@@H]3c2c(-c3ccccc3)nn(-c3ccccc3)c2OC1(C)C | 1000 µg/mL (≈ 2040 µM) | > 1000 µg/mL | 125 µg/mL (≈ 255 µM) | 100 µg/mL (≈ 204 µM) | 125 µg/mL (≈ 255 µM) | 125 µg/mL (≈ 255 µM) | 80% | 100 µg/mL (≈ 204 µM) | 200 µg/mL (≈ 408 µM) | 160 mmol |  | 
12 | Cc1nn(-c2ccccc2Cl)c2c1[C@@H]1c3cc4cccc(C)c4nc3SC[C@@H]1CO2 | 500 µg/mL (≈ 1150 µM) | 250 µg/mL (≈ 576 µM) | 100 µg/mL (≈ 230 µM) | 250 µg/mL (≈ 576 µM) | 250 µg/mL (≈ 576 µM) | 200 µg/mL (≈ 461 µM) | 29% | 125 µg/mL (≈ 288 µM) | 125 µg/mL (≈ 288 µM) | 147 mmol |  | 
13 | Cc1ccc(-n2nc(C)c3c2OC[C@H]2CSc4nc5c(C)cccc5cc4[C@@H]32)cc1 | 1000 µg/mL (≈ 2420 µM) | 200 µg/mL (≈ 484 µM) | 200 µg/mL (≈ 484 µM) | 125 µg/mL (≈ 302 µM) | 100 µg/mL (≈ 242 µM) | 125 µg/mL (≈ 302 µM) | 63% | 250 µg/mL (≈ 605 µM) | 200 µg/mL (≈ 484 µM) | 112 mmol |  | 
14 | CC1(C)S[C@@H]2[C@H](NC(=O)[C@H](N)c3ccccc3)C(=O)N2[C@H]1C(=O)O [AMPICILLIN] |  |  | 100 µg/mL (≈ 286 µM) | 100 µg/mL (≈ 286 µM) | 100 µg/mL (≈ 286 µM) | 100 µg/mL (≈ 286 µM) |  | 250 µg/mL (≈ 715 µM) | 250 µg/mL (≈ 715 µM) |  |  | 
15 | O=C(N[C@H](CO)[C@H](O)c1ccc([N+](=O)[O-])cc1)C(Cl)Cl [CHLORAMPHENICOL] |  |  | 50 µg/mL (≈ 155 µM) | 50 µg/mL (≈ 155 µM) | 50 µg/mL (≈ 155 µM) | 50 µg/mL (≈ 155 µM) |  | 50 µg/mL (≈ 155 µM) | 50 µg/mL (≈ 155 µM) |  |  | 
